Compounds with a hit are over-represented: about 1% of the library has one in this group of screens.
VIM-2 inh – inhibitors of Pseudomonas aeruginosa VIM-2 metallo-beta-lactamase. purified VIM-2, nitrocefin hydrolysis, epi-absorbance fluorescence. inhibition, % at 5.6 µM. hit rate 0.89% among 290,000;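 active means inhibition above the mean of all tested compounds plus 3 SD, cutoff set per screening run, cut at about 7.5% in these data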;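 further: red hydrolysis product quenches plate fluorescence so inhibitors raise well fluorescence; 0% = enzyme with DMSO and 100% = DMSO without enzyme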
PvdQ inh – P. aeruginosa PvdQ acylase inhibition | purified PvdQ acylase, fluorescence plate reader | inhibition, % at 10 µM | hit rate 0.063% among 340,000 | AID 488965; in the data active means inhibition above about 30%, passing the limit was not always enough;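 further: 0% = vehicle neutral wells and 100% = reference inhibitor wells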
RAD54 inh – blocks human RAD54 Holliday junction branch migration. inhibition, % at 10.4 µM. FAM/BHQ fluorescence. Q92698. hit rate 0.14% among 360,000;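 active means mean normalized replicate activity at least 40 and at least half of replicates scoring 40 or more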;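 further: 0% = median of neutral control wells and 100% = median of positive control wells; inhibitors cause a drop in the FAM fluorescence signal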
Target sequence (Q92698 whole entry, looked up): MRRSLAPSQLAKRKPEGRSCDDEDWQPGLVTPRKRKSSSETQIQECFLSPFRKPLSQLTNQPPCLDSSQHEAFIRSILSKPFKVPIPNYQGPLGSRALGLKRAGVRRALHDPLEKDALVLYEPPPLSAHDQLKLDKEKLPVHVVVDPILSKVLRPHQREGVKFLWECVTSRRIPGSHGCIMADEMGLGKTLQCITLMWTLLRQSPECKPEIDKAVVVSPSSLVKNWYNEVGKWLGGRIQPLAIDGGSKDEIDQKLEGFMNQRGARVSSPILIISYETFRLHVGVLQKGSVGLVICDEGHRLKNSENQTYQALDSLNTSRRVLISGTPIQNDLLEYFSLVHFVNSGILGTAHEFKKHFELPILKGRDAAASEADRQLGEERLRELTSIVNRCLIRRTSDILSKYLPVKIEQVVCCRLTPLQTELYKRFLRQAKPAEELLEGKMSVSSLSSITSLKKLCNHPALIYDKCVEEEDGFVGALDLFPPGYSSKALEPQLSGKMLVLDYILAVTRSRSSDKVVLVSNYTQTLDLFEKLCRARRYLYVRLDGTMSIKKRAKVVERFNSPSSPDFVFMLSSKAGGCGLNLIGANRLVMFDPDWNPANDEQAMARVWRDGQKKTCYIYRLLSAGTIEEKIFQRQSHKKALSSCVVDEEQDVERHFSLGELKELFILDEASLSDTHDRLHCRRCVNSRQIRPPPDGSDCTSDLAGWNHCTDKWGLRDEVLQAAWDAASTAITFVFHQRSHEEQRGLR
DNA FID counter – counter-screen for HCV NS3 helicase inhibitors: DNA intercalator displacement; DNA fluorescent intercalator displacement, fluorescence; inhibition, % at 7.9 µM; hit rate 0.17% among 290,000; in the data active means inhibition above about 37%;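 further: 0% = vehicle and 100% = reference compound; higher means more ethidium bromide displaced from hairpin DNA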
IMP-1 inh – blocks Pseudomonas aeruginosa IMP-1 metallo-beta-lactamase. purified IMP-1, nitrocefin hydrolysis, epi-absorbance fluorescence. inhibition, % at 5.6 µM. hit rate 0.45% among 290,000. AID 1556;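 active means inhibition above the mean plus 3 SD of all compounds in the same screening run, cut at about 4.5% in these data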;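 further: 0% = IMP-1 with DMSO and 100% = DMSO wells lacking enzyme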
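System: purified IMP-1; amount: IMP-1 0.2 nM before substrate addition; compound: single dose, 5.6 µM; times: 25 °C, 15 min preincubation, 25 min reaction; signal: Epi-absorbance via hydrolysed-nitrocefin quenching of white-plate fluorescence, 480/530 nm, EDTA stop; benchmarks: DMSO with and without IMP-1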
* hit, by the source's call; . = not tested or not shown.

SMILES	VIM-2 inh	PvdQ inh	RAD54 inh	DNA FID counter	IMP-1 inh
COc1cnc(-c2ccccn2)nc1Sc1ccccc1Cl	0	7	-13	-17	-3
CCCC#Cc1ccc2c(c1)O[C@H](CN(C)C(=O)COC)[C@@H](C)CN([C@H](C)CO)S2(=O)=O	.	.	5	.	.
COc1ccc(CCNCC(O)COc2ccc(OC)cc2C(C)(C)C)cc1 (stereo not given)	0	-27	1	43*	0
C[C@@H]1CN([C@@H](C)CO)C(=O)c2cccc(NC(=O)C3CCCCC3)c2O[C@@H]1CN(C)C(=O)Nc1ccc(F)cc1	.	.	-9	.	.
CCCc1cc(=O)oc2cc(C)cc(OCC(=O)Nc3cccnc3)c12	12*	-13	-7	-25	-5
C=CCN1C(=O)/C(=C\C=C2\N(C)c3ccccc3C2(C)C)SC1=S	-2	-7	.	-6	-1
CCC(=O)Nc1ccc2c(c1)OC[C@H](C)N(C(=O)CN(C)C)C[C@H](C)[C@@H](OC)CN(C)C2=O	.	.	-7	.	.
CCCC#Cc1cnc2c(c1)C(=O)N([C@@H](C)CO)C[C@@H](C)[C@H](CN(C)C(=O)NCCC)O2	.	.	0	.	.
COc1cccc2c1C(=O)c1ccc3ccccc3c1C2=O	1	-11	3	28	13*
Cc1cccn2c(=O)c3cc(C(=O)NCC4CCCO4)c(=N)n(C4CCCC4)c3nc12 (stereo not given)	11*	-47	18	-6	-3
Cc1cccn2c(=O)c3cc(C(=O)N4CCCCC4)sc3nc12	12*	-13	-10	-26	-2
Cc1ccc2sc(N(CCCN(C)C)C(=O)c3nc4ccccc4s3)nc2c1C	0	-19	2	5	3
Cc1ccc(CCNC(=O)C2CCN(S(=O)(=O)c3cccc4nsnc34)CC2)cc1	-2	-12	-2	-3	4.9*
COc1ccc(C2=C(C=O)Cc3ccccc3O2)cc1	.	110*	.	.	.
CO[C@H]1CN(C)C(=O)c2cc(C#N)ccc2OC[C@H]2O[C@@H](CC[C@H]2OC)CCN(C)C(=O)[C@H]1C	.	.	5	.	.
CO[C@H]1CN(C)C(=O)c2cc(NC(=O)Nc3cc(F)ccc3F)ccc2OC[C@@H](C)N(C(=O)c2cnccn2)C[C@@H]1C	.	.	2	.	.
COCC(=O)N(C)C[C@H]1Oc2cc(C#CCC(C)C)ccc2S(=O)(=O)N([C@H](C)CO)C[C@@H]1C	.	.	-2	.	.
CCc1ccc(C(O)c2ncc(-c3cccc(C(F)(F)F)c3)[nH]2)cc1 (stereo not given)	.	.	0	.	.
COc1ccc2[nH]c(=O)c(CN(C(C)=O)c3cc(C)ccc3C)cc2c1	.	.	7	.	.
CC(=O)Nc1ccc(C(=O)CN2CCN(c3ccccc3)CC2)cc1	-2	-2	-4	-6	22*
COc1ccc(-c2csc(Nc3cccnc3)n2)cc1OC	12*	5	0	-9	-2
O=C(NC1CCCC1)[C@@H]1[C@@H](CO)[C@@H]2Cn3c(ccc(-c4cccnc4)c3=O)[C@H]1N2CCc1ccccc1	.	.	-24	.	.
CCN1CCN(C(=O)C2CCN(c3nnc(C)c4c(C)n(-c5ccc(C)cc5)nc34)CC2)CC1	9.1*	-14	19	43*	1
CCC(C)NC(=O)c1cc(Cl)c(NC(=O)C2=C(C)OCCS2)cc1OC (stereo not given)	1	5	3	-29	-1
O=C(c1cc(Cl)nc2ccccc12)N1CCN(S(=O)(=O)c2ccccc2[N+](=O)[O-])CC1	-1	-3	0	-28	4.5*
SMILES	VIM-2 inh	PvdQ inh	RAD54 inh	DNA FID counter	IMP-1 inh
COc1ccccc1C(=O)NNC(=O)c1ccccc1F	-2	-2	-5	-3	8.6*
O=C(O)C1=C[C@H](c2csc3ccccc23)C[C@H](OCCCCO)O1	9.5*	-7	1	-16	3
CCC(=O)N(C)C[C@@H]1Oc2cc(C#CC3CCCC3)ccc2S(=O)(=O)N([C@@H](C)CO)C[C@@H]1C	.	.	-4	.	.
CCCNCC(O)Cn1c2ccccc2n2c(=O)cc(C)c(C#N)c12 (stereo not given)	8.5*	-12	23	16	0
CC(=O)COc1ccc2oc(=O)cc(-c3cc4ccccc4o3)c2c1	8.3*	-1	-11	-30	-2
Cc1nn(CCc2n[nH]c(=S)n2-c2ccc(F)c(Cl)c2)c(C)c1[N+](=O)[O-]	9.7*	5	7	-2	-2
COc1ccc(S(=O)(=O)N2CCOCC2)cc1NC(=O)Cc1ccccc1Cl	-1	-18	.	-11	-4
CCOc1ccc(-c2cnc3ccccc3n2)cc1	-1	90*	4	-10	-3
CN(C)CCCNC(=O)[C@H]1[C@H](CO)[C@H]2Cn3c(ccc(-c4ccc(F)cc4)c3=O)[C@@H]1N2C	.	.	11	.	.
CN(C)C(=O)C[C@@H]1C[C@H]2c3cc(NC(=O)NC4CCCC4)ccc3O[C@H]2[C@H](CO)O1	.	.	5	.	.
CO[C@H]1CN(C)C(=O)c2cc(NC(C)=O)ccc2OC[C@@H](C)N(C(=O)C2CCOCC2)C[C@H]1C	.	.	-6	.	.
CN(C)CCNC(=O)c1cccc(-c2cnc3c(NC=O)cc(/C=C/c4ccccc4)cn23)c1	.	.	18	.	.
CNC(=O)COc1ccc(-c2nn(C)c(=O)c3ccccc23)cc1	5	-4	-2	-6	1
CCCc1cc(=O)oc2cc(OCC(=O)Nc3ccc(S(N)(=O)=O)cc3)ccc12	-1	3	-3	-21	15*
NS(=O)(=O)c1ccc(CCNC(=O)CCS(=O)(=O)c2ccc(Br)cc2)cc1	-1	-13	-5	-6	7.8*
CC(C)CN=Cc1c(O)c([N+](=O)[O-])cc2oc3c(c12)CCCC3	-3	20	.	19	10*
COc1cc2c(cc1OC)/C(=C/C(=O)c1ccccc1F)NCC2	-1	15	17	-14	-4
O=C(OCCNc1nc(-c2ccccc2)nc2ccccc12)c1cccnc1	-1	8	.	-6	-5
CCOC(=O)N(C)C[C@H]1OCc2ccccc2-c2c(n(C)c3ccccc23)C(=O)N([C@@H](C)CO)C[C@@H]1C	.	.	5	.	.
COc1cccc(/C=C2\Oc3cc(OC(=O)N4CCOCC4)ccc3C2=O)c1	-3	-3	.	-4	-3
COc1cccc(S(=O)(=O)N[C@H]2CC[C@H](CCNC(=O)Nc3cc(F)ccc3F)O[C@H]2CO)c1	.	.	-6	.	.
CN(C)c1ccc2nc3ccc(=[N+](C)C)cc-3sc2c1	5	-2	.	74*	-2
Cc1ccc(S(=O)(=O)N2CCC(=O)N2)cc1	8.6*	-9	-8	4	0
CCC1(N(C(C)=O)c2ccc(OC)cc2)C(=O)c2ccccc2C1=O	0	-5	.	-18	21*
CN1C(=O)c2cc(NS(=O)(=O)c3ccc(Cl)cc3)ccc2OC[C@@H]2O[C@H](CC(=O)N3CCc4ccccc4C3)CC[C@H]21	.	.	3	.	.
O=C(CN1C(=O)/C(=C\c2cccc(Cl)c2)Sc2ccccc21)NCCCN1CCOCC1	3	-3	11	43*	2

Screening results from PubChem BioAssay.
